How the values were obtained:
[1] = molecular target: Histone-lysine N-methyltransferase KMT5B (Homo sapiens) (UniProt Q4FZB7); assay: Inhibition of human SUV420H1 using Biotin-tagged H4K20me1 and 3H-SAM as substrate at 10 uM incubated for 1 hrs by TopCount scintillation proximity assay relative to control
Outline: (§1)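 Selectivity panel against human SAM-dependent methyltransferases, radiometric format. Single test concentration of 10 μM, triplicate, read as percent inhibition.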

[2] = molecular target: Histone-lysine N-methyltransferase SETD2 (Homo sapiens) (UniProt Q9BYW2); assay: Inhibition of human SETD2 using biotin-tagged Histone H3 and 3H-SAM as substrate at 10 uM incubated for 1 hrs by TopCount scintillation proximity assay relative to control; outline: as §1
[3] = molecular target: N-lysine methyltransferase KMT5A (Homo sapiens) (UniProt Q9NQR1); assay: Inhibition of human SETD8 using biotin-tagged Histone H4 and 3H-SAM as substrate at 10 uM incubated for 1 hrs by TopCount scintillation proximity assay relative to control; outline: as §1
[4] = molecular target: Histone-lysine N-methyltransferase KMT5C (Homo sapiens) (UniProt Q86Y97); assay: Inhibition of human SUV420H2 using Biotin-tagged H4K20me1 and 3H-SAM as substrate at 10 uM incubated for 1 hrs by TopCount scintillation proximity assay relative to control; outline: as §1
[5] = molecular target: Protein arginine N-methyltransferase 6 (Homo sapiens) (UniProt Q96LA8); assay: Inhibition of human PRMT6 using biotin-tagged Histone H4 and 3H-SAM as substrate at 10 uM incubated for 1 hrs by TopCount scintillation proximity assay relative to control
Outline: (§2)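 Human methyltransferase panel, radiometric assays. Each compound tested at a single 10 μM concentration in triplicate. Enzymes inhibited by more than 50% were taken on to concentration–response.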

[6] = molecular target: Protein arginine N-methyltransferase 1 (Homo sapiens, UniProt Q99873); assay: Inhibition of human PRMT1 using biotin-tagged Histone H4 and 3H-SAM as substrate at 10 uM incubated for 1 hrs by TopCount scintillation proximity assay relative to control; outline: as §2
[7] = molecular target: N-lysine methyltransferase SMYD2 (Homo sapiens) (UniProt Q9NRG4); assay: Inhibition of human SMYD2 using biotin-tagged p53 and 3H-SAM as substrate at 10 uM incubated for 1 hrs by TopCount scintillation proximity assay relative to control; outline: as §1
[8] = molecular target: Histone-lysine N-methyltransferase SETD7 (Homo sapiens) (UniProt Q8WTS6); assay: Inhibition of human SETD7 using biotin-tagged Histone H3 and 3H-SAM as substrate at 10 uM incubated for 1 hrs by TopCount scintillation proximity assay relative to control; outline: as §1
[9] = molecular target: Histone-lysine N-methyltransferase PRDM9 (Homo sapiens) (UniProt Q9NQV7); assay: Inhibition of human PRDM9 using biotin-tagged Histone H3 and 3H-SAM as substrate at 10 uM incubated for 1 hrs by TopCount scintillation proximity assay relative to control; outline: as §2
[10] = molecular target: Protein arginine N-methyltransferase 8 (Homo sapiens) (UniProt Q9NR22); assay: Inhibition of human PRMT8 using biotin-tagged Histone H4 and 3H-SAM as substrate at 10 uM incubated for 1 hrs by TopCount scintillation proximity assay relative to control; outline: as §2
[11] = molecular target: Histone-lysine N-methyltransferase EHMT1 (Homo sapiens) (UniProt Q9H9B1); assay: Inhibition of human GLP using biotin-tagged Histone H3 and 3H-SAM as substrate at 10 uM incubated for 1 hrs by TopCount scintillation proximity assay relative to control; outline: as §2
[12] = molecular target: Histone-lysine N-methyltransferase, H3 lysine-79 specific (Homo sapiens, UniProt Q8TEK3); assay: Inhibition of human DOT1L using chicken nucleosome and 3H-SAM as substrate at 10 uM incubated for 1 hrs by TopCount scintillation proximity assay relative to control; outline: as §2
[13] = molecular target: Histone-lysine N-methyltransferase, H3 lysine-36 specific (Homo sapiens) (UniProt Q96L73); assay: Inhibition of human NSD1 using chicken nucleosome and 3H-SAM as substrate at 10 uM incubated for 1 hrs by TopCount scintillation proximity assay relative to control; outline: as §2
[14] = molecular target: Histone-lysine N-methyltransferase EHMT2 (Homo sapiens) (UniProt Q96KQ7); assay: Inhibition of human G9a using biotin-tagged Histone H3 and 3H-SAM as substrate at 10 uM incubated for 1 hrs by TopCount scintillation proximity assay relative to control; outline: as §2
[15] = molecular target: Histone-lysine N-methyltransferase NSD3 (Homo sapiens) (UniProt Q9BZ95); assay: Inhibition of human NSD3 using chicken nucleosome and 3H-SAM as substrate at 10 uM incubated for 1 hrs by TopCount scintillation proximity assay relative to control; outline: as §2
[16] = molecular target: Protein arginine N-methyltransferase 5 (Homo sapiens) (UniProt O14744); assay: Inhibition of human PRMT5 using biotin-tagged Histone H4 and 3H-SAM as substrate at 10 uM incubated for 1 hrs by TopCount scintillation proximity assay relative to control; outline: as §2
[17] = molecular target: Histone-lysine N-methyltransferase NSD2 (Homo sapiens) (UniProt O96028); assay: Inhibition of human NSD2 using chicken nucleosome and 3H-SAM as substrate at 10 uM incubated for 1 hrs by TopCount scintillation proximity assay relative to control; outline: as §2

Measured: inhibition

Sequence of Histone-lysine N-methyltransferase KMT5C (Homo sapiens) (Q86Y97 whole entry, looked up): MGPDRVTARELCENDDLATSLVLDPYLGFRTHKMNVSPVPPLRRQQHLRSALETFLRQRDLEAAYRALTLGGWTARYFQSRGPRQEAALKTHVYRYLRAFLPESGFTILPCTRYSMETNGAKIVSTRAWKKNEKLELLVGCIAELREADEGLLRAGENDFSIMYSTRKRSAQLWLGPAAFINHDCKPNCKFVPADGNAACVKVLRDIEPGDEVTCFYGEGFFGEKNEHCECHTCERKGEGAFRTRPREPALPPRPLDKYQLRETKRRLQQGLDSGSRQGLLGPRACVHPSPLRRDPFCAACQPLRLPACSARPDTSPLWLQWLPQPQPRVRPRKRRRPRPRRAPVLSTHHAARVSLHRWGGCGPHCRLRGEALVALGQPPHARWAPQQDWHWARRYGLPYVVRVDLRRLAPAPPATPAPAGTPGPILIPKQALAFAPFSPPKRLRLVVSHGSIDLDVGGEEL
Sequence of Protein arginine N-methyltransferase 5 (Homo sapiens) (O14744 whole entry): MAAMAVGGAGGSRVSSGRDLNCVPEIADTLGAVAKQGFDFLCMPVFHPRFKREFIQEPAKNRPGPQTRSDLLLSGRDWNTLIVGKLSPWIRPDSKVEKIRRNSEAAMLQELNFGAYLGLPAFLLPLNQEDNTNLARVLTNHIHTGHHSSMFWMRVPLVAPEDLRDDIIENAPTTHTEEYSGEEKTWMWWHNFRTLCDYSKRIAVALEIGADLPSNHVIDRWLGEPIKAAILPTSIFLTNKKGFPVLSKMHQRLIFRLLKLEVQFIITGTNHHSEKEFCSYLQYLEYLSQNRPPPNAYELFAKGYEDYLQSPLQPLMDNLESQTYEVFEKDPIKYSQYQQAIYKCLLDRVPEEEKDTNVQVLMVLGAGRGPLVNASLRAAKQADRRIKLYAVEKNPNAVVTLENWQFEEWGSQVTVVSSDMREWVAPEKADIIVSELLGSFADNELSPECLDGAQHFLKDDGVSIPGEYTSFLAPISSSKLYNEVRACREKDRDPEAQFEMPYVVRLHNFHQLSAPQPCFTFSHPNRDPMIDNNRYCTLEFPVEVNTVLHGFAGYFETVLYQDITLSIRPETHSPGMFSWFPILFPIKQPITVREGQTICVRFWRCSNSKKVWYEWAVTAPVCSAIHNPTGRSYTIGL
Sequence of Protein arginine N-methyltransferase 6 (Homo sapiens) (Q96LA8 whole entry, looked up): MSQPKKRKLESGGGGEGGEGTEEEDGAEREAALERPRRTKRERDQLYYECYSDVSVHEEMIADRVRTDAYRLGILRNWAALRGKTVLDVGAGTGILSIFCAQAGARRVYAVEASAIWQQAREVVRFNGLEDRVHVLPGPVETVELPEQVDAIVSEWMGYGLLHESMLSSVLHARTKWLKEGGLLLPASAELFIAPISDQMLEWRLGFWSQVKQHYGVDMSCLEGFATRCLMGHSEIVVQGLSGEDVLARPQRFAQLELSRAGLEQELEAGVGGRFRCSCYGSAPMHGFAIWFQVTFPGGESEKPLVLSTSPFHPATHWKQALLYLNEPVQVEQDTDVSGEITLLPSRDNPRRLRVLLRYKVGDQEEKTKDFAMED
Sequence of Histone-lysine N-methyltransferase, H3 lysine-36 specific (Homo sapiens) (Q96L73 whole entry): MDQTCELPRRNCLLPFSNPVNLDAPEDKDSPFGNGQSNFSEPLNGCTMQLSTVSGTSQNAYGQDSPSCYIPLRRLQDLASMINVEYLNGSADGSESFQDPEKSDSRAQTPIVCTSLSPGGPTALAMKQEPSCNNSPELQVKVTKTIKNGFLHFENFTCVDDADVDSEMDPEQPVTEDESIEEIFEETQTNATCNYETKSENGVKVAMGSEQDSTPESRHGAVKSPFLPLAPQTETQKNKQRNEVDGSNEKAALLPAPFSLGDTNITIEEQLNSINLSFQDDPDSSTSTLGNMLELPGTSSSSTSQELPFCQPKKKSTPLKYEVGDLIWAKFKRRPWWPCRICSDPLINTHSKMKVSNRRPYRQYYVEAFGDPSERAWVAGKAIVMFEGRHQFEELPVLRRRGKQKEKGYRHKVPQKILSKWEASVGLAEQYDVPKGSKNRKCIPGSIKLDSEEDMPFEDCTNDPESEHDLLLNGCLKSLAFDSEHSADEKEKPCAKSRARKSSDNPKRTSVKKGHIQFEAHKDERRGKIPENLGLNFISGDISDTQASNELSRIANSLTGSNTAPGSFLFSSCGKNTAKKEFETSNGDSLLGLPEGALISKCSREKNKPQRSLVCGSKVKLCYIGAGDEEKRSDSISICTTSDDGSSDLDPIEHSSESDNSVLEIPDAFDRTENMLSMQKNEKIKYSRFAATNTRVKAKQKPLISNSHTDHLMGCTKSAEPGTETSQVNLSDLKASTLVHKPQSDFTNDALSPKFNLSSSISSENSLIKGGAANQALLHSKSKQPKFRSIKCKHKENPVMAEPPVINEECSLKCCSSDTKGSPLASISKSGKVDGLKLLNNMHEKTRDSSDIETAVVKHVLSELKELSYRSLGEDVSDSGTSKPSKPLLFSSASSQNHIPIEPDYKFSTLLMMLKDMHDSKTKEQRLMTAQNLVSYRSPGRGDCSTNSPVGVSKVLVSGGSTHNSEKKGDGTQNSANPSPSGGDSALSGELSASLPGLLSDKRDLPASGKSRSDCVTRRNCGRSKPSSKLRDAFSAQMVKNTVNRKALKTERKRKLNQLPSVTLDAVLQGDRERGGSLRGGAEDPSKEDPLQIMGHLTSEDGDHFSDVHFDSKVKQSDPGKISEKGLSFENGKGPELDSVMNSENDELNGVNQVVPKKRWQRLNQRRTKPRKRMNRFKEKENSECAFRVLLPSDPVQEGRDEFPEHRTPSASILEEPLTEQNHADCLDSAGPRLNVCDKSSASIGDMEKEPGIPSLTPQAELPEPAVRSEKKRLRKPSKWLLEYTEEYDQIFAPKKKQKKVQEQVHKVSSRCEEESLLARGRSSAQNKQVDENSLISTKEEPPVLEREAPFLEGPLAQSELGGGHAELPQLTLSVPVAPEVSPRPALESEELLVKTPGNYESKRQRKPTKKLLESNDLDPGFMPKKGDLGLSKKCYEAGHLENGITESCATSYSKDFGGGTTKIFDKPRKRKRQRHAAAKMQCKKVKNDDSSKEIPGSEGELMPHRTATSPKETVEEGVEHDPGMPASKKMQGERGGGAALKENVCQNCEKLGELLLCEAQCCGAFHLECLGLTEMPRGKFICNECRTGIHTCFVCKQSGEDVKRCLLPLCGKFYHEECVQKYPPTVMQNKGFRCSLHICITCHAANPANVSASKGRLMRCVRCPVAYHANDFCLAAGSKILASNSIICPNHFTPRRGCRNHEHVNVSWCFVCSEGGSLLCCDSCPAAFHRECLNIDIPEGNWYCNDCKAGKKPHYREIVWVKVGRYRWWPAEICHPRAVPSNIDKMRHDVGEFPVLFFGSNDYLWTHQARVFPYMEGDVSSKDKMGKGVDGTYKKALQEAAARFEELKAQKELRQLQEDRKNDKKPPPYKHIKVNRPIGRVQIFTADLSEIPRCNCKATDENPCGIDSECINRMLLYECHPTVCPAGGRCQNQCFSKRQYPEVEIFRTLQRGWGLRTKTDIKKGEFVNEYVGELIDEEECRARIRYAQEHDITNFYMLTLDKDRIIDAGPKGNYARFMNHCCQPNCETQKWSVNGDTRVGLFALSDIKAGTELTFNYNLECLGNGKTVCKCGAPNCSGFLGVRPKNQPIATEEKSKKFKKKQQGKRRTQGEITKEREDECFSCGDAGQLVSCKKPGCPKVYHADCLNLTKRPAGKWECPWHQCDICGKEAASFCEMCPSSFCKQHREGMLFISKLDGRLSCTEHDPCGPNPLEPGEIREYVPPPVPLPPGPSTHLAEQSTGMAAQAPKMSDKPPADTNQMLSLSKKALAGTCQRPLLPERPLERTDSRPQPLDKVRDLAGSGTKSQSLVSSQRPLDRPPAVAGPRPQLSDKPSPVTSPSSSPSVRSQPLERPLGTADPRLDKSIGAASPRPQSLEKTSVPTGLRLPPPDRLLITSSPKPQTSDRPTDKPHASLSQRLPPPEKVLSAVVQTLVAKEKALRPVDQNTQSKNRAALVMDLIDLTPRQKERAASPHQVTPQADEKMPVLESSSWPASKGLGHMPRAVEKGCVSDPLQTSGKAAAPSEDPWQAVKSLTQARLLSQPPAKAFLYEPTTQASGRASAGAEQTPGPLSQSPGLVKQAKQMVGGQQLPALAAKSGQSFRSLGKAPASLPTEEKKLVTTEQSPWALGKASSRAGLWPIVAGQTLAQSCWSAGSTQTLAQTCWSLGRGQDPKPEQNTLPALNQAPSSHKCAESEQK
Sequence of Protein arginine N-methyltransferase 1 (Q99873 whole entry, looked up): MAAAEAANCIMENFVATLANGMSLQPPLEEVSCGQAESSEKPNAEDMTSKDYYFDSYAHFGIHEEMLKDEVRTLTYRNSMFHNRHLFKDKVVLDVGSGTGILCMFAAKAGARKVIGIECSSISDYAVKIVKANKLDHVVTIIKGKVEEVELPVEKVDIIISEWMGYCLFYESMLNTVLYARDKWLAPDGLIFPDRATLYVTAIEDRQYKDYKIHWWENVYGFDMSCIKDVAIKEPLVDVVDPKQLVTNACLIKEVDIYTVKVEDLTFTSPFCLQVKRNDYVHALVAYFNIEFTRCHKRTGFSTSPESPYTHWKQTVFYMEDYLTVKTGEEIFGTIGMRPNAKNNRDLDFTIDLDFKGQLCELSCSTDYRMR
Sequence of N-lysine methyltransferase KMT5A (Homo sapiens) (Q9NQR1 whole entry): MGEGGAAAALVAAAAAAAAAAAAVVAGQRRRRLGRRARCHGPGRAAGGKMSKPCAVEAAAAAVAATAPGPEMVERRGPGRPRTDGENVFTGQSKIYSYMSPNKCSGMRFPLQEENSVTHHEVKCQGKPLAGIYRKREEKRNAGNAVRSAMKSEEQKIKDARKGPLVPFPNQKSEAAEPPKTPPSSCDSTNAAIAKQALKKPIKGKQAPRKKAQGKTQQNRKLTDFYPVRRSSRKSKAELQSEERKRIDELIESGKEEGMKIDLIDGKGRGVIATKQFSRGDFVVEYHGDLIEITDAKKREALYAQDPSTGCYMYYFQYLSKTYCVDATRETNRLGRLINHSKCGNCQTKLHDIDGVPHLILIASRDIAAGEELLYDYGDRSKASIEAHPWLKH

Cc1c(C(=O)/C=C/c2ccc(O)c([N+](=O)[O-])c2)c(C#N)c2n1CCC2
< 50%: all assays above

Reference: ChEMBL document CHEMBL5338825, “Structure-Based Discovery of Inhibitors of the SARS-CoV-2 Nsp14 N7-Methyltransferase” (J Med Chem, 2023)
